Results from different studies.
Protocols differ between the studies behind these lines.
EGFR L858R/T790M: Epidermal growth factor receptor (EGFR, Homo sapiens, UniProt P00533, L858R/T790M)

Structure (SMILES) | target | test | conditions | endpoint | result
CC/C(=N\NC(=O)NCc1cccc(O)c1)c1ccc(O)c(C)c1O | EGFR L858R/T790M | enzyme activity, inhibitor | 0.1 µM | inhibition | 0.1%
Cc1ccc(NC(=O)c2ccc(C)c(C(F)(F)F)c2)cc1C#Cc1nn(C2CCC(O)CC2)c2ncnc(N)c12 (stereo not shown) | EGFR L858R/T790M | cell-free assay | 10 µM | remaining signal | 0%
FC(F)(F)c1ccc2c(c1)nc(-c1cccnc1)n2C1CC1 | Epidermal growth factor receptor (EGFR, Homo sapiens, UniProt P00533, del747-752/P753S) | cell-free assay, competition with immobilised ligand | 1 µM | remaining binding | 100%
C[C@@H]1CCN(c2nccc(-c3cnn4ncccc34)n2)C1 | EGFR L858R/T790M | binding | 1 µM | remaining binding | 76%
Cc1ccc(C(=O)Nc2ccc(CN3CCN(C)CC3)c(C(F)(F)F)c2)cc1C#Cc1cnc2cccnn12 | Epidermal growth factor receptor (EGFR, Homo sapiens, UniProt P00533, L858R) | cell-free assay | 23.5 nM | remaining signal | 95%
Cc1cnc(NC2CCOCC2)nc1-n1cnc(C(=O)NC(CN)c2cc(F)cc(Cl)c2)c1 (stereo not shown) | Epidermal growth factor receptor (EGFR, Homo sapiens, UniProt P00533, L861Q) | enzyme activity, inhibitor, radiometric | 1 µM | remaining activity | 108%
Cc1cc(NC(=O)c2cccc3cc(-c4cccc5[nH]nc(N)c45)ccc23)ccc1F | EGFR L858R/T790M | enzyme activity, inhibitor | 0.1 µM | activity vs control | 103%
CO[C@@H](C)c1c(Nc2ccc([C@@H](N(C)C(=O)C3CCS(=O)(=O)CC3)C(F)(F)F)cc2)cnc2cc(Cl)nn12 | Epidermal growth factor receptor (EGFR, Homo sapiens, UniProt P00533, T790M) | cell-free assay, competition with immobilised ligand | 1 µM | remaining binding | 100%
N[C@@H]1CCN(c2nccc(-c3cnn4ncccc34)n2)C1 | Epidermal growth factor receptor (EGFR, Homo sapiens, UniProt P00533, G719C) | binding | 1 µM | remaining binding | 83%
Cc1cc(NC(=O)c2cccc(S(F)(F)(F)(F)F)c2)cc(-n2ccn3nc(-c4cccnc4)cc23)c1 | Epidermal growth factor receptor (EGFR, Homo sapiens, UniProt P00533, G719S) | cell-free assay, competition with immobilised ligand | 1 µM | remaining binding | 100%
COc1cc(-c2cc(-c3ccc(N4CCNCC4)cc3)cnc2N)cc(OC)c1OC | EGFR L858R/T790M | enzyme activity, inhibitor | 0.1 µM | inhibition | 0%
Nc1ncnc2occ(-c3ccc(NC(=O)Nc4cc(C(F)(F)F)ccc4F)cc3)c12 | Epidermal growth factor receptor (EGFR, Homo sapiens, UniProt P00533, del746-750) | cell-free assay | 20 µM | remaining signal | 34%
O=C(Nc1ccc(Oc2ccc(F)cc2)cc1)N1CCc2ncccc2[C@H]1c1ccc(F)cc1 | Epidermal growth factor receptor (EGFR, Homo sapiens, UniProt P00533, del752-759) | cell-free assay, competition with immobilised ligand | 1 µM | remaining binding | 80%
